Laboratory results as given in ChEMBL document CHEMBL4229468, “Novel cinnamaldehyde-based aspirin derivatives for the treatment of colorectal cancer” (Bioorg Med Chem Lett, 2018).

Assays:
HCT-8 [1] = assay: Antiproliferative activity against human HCT8 cells after 72 hrs by MTT assay; format: functional, cell-based; conditions: HCT-8, 72 h
Method in brief: (§1)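 MTT proliferation assay (details in supplement); positive control 5-FU; mixture comparator ASA + CA physical mixture at 1:1 mole ratio; IC50 = concentration inhibiting 50% of proliferation; mean ± SD from three independent experiments.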

HCT-8 [2] = assay: Antiproliferative activity against human HCT8 cells after 72 hrs in presence of cinnamaldehyde by MTT assay; format: functional, cell-based; conditions: HCT-8, 72 h; method in brief: as §1
HCT-8 [3] = assay: Cell cycle arrest in human HCT8 cells assessed as accumulation at S phase at 3 uM after 24 hrs by propidium iodide staining-based flow cytometric method (reference value: 36.19%); format: functional
HCT-8 [4] = assay: Cell cycle arrest in human HCT8 cells assessed as accumulation at S phase at 12 uM after 24 hrs by propidium iodide staining-based flow cytometric method (reference value: 36.19%); format: functional
CCD-841CoN = assay: Antiproliferative activity against human CCD-841-CoN cells after 72 hrs by MTT assay; format: cell-based
Method in brief: (§2)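 MTT proliferation assay on colorectal cancer (DLD-1) or non-tumorigenic colon (CCD841) cells. IC50 is the drug concentration inhibiting 50% of cell proliferation, given as the mean ± SD of three independent experiments.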

HCT-8 [5] = assay: Induction of apoptosis in human HCT8 cells assessed as late apoptotic cells at 6 uM after 24 hrs by annexin V-FITC/propidium iodide staining-based flow cytometric method (reference value: 2.40%)
HCT-8 [6] = assay: Induction of apoptosis in human HCT8 cells assessed as early apoptotic cells at 6 uM after 24 hrs by annexin V-FITC/propidium iodide staining-based flow cytometric method (reference value: 0.25%); format: functional
HCT-8 [7] = assay: Potency index, ratio of 5-FU IC50 to test compound IC50 for human HCT8 cells; format: functional
Mus musculus = assay: Toxicity in BALB/c nude mouse xenografted with human HCT8 cells assessed as change in body weight at 60 mg/kg, ip administered daily for 32 days; format: organism-based; conditions: in vivo, 768 h
Method in brief: (§3)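 HCT-8 cells inoculated subcutaneously; after solid tumours established, mice randomized to daily intraperitoneal dosing at 60 mg/kg or vehicle Tween 80/PBS (5:95) for 32 consecutive days; tumour volume, tumour weight and body weight recorded; n = 6 per group; mean ± SD; P vs vehicle.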

HCT-8 [8] = assay: Induction of apoptosis in human HCT8 cells assessed as late apoptotic cells at 12 uM after 24 hrs by annexin V-FITC/propidium iodide staining-based flow cytometric method (reference value: 2.40%)
HCT-8 [9] = assay: Induction of apoptosis in human HCT8 cells assessed as early apoptotic cells at 3 uM after 24 hrs by annexin V-FITC/propidium iodide staining-based flow cytometric method (reference value: 0.25%); format: functional
[10] = Selectivity index, ratio of IC50 for human CCD-841-CoN cells to IC50 for human HCT8 cells; format: toxicity; conditions: CCD-841-CoN cells versus HCT8 cells, read-out: Ratio IC50
HCT-8 [11] = assay: Cell cycle arrest in human HCT8 cells assessed as accumulation at G1 phase at 12 uM after 24 hrs by propidium iodide staining-based flow cytometric method (reference value: 40.05%); format: functional
HCT-8 [12] = assay: Cell cycle arrest in human HCT8 cells assessed as accumulation at G2 phase at 3 uM after 24 hrs by propidium iodide staining-based flow cytometric method (reference value: 23.77%); format: functional
DLD-1 = assay: Antiproliferative activity against human DLD1 cells after 72 hrs by MTT assay; format: functional, cell-based; conditions: DLD-1, 72 h; method in brief: as §2
HCT-8 [13] = assay: Induction of apoptosis in human HCT8 cells assessed as upregulation of cleaved PARP levels after 24 hrs by Western blot method; format: functional, cell-based
Method in brief: (§4)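 Cells treated 24 h with 0, 3, 6, 12 μM or control (0.1% DMSO); whole-cell lysates immunoblotted for cleaved caspase 3 and PARP.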

HCT-8 [14] = assay: Induction of apoptosis in human HCT8 cells after 24 hrs by annexin V-FITC/propidium iodide staining-based flow cytometric method; format: functional, cell-based
HCT-8 [15] = assay: Cell cycle arrest in human HCT8 cells assessed as accumulation at G1 phase at 6 uM after 24 hrs by propidium iodide staining-based flow cytometric method (reference value: 40.05%); format: functional
HCT-8 [16] = assay: Induction of reactive oxygen species formation in human HCT8 cells at 12 uM after 24 hrs by DCFH-DA dye-based flow cytometric method (reference value: 3.67%); format: functional
Method in brief: (§5)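 Cells treated 24 h with 0, 3, 6 or 12 μM, stained with fluorogenic 2',7'-dichlorofluorescin diacetate; ROS level read by flow cytometry.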

HCT-8 [17] = assay: Induction of apoptosis in human HCT8 cells assessed as early apoptotic cells at 6 uM after 24 hrs in presence of ROS scavenger NAC by annexin V-FITC/propidium iodide staining-based flow cytometric method (reference value: 0.25%); format: functional
[18] = Selectivity index, ratio of IC50 for human CCD-841-CoN cells to IC50 for human DLD1 cells; format: toxicity; conditions: CCD-841-CoN cells versus DLD1 cells, read-out: Ratio IC50
Method in brief: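 MTT IC50 in DLD-1 and non-tumorigenic CCD841 colon cells; IC50 = concentration inhibiting 50% proliferation; mean ± SD, three independent experiments.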

HCT-8 [19] = assay: Induction of apoptosis in human HCT8 cells assessed as late apoptotic cells at 6 uM after 24 hrs in presence of ROS scavenger NAC by annexin V-FITC/propidium iodide staining-based flow cytometric method (reference value: 5.42%); format: functional
HCT-8 [20] = assay: Cell cycle arrest in human HCT8 cells assessed as accumulation at S phase at 6 uM after 24 hrs by propidium iodide staining-based flow cytometric method (reference value: 36.19%); format: functional
HCT-8 [21] = assay: Induction of reactive oxygen species formation in human HCT8 cells at 6 uM after 24 hrs by DCFH-DA dye-based flow cytometric method (reference value: 3.67%); format: functional; method in brief: as §5
HCT-8 [22] = assay: Cell cycle arrest in human HCT8 cells assessed as accumulation at G1 phase at 3 uM after 24 hrs by propidium iodide staining-based flow cytometric method (reference value: 40.05%); format: functional
HCT-8 [23] = assay: Induction of reactive oxygen species formation in human HCT8 cells at 3 uM after 24 hrs by DCFH-DA dye-based flow cytometric method (reference value: 3.67%); format: functional; method in brief: as §5
HCT-8 [24] = assay: Induction of apoptosis in human HCT8 cells assessed as upregulation of cleaved caspase-3 levels after 24 hrs by Western blot method; format: functional, cell-based; method in brief: as §4
HCT-8 [25] = assay: Cell cycle arrest in human HCT8 cells assessed as accumulation at G2 phase at 12 uM after 24 hrs by propidium iodide staining-based flow cytometric method (reference value: 23.77%); format: functional
HCT-8 [26] = assay: Cell cycle arrest in human HCT8 cells assessed as accumulation at G1 phase after 24 hrs by propidium iodide staining-based flow cytometric method; format: functional
HCT-8 [27] = assay: Antitumor activity against human HCT8 cells xenografted in BALB/c nude mouse assessed as tumor weight at 60 mg/kg, ip administered daily for 32 days measured every 4 days during compound dosing relative to control; format: functional; method in brief: as §3
HCT-8 [28] = assay: Cell cycle arrest in human HCT8 cells assessed as accumulation at G2 phase at 6 uM after 24 hrs by propidium iodide staining-based flow cytometric method (reference value: 23.77%); format: functional
HCT-8 [29] = assay: Induction of apoptosis in human HCT8 cells assessed as early apoptotic cells at 12 uM after 24 hrs by annexin V-FITC/propidium iodide staining-based flow cytometric method (reference value: 0.25%); format: functional
HCT-8 [30] = assay: Induction of apoptosis in human HCT8 cells assessed as late apoptotic cells at 3 uM after 24 hrs by annexin V-FITC/propidium iodide staining-based flow cytometric method (reference value: 2.40%)
HCT-8 [31] = assay: Antiproliferative activity against human HCT8 cells after 72 hrs in presence of aspirin by MTT assay; format: functional, cell-based; conditions: HCT-8, 72 h
Method in brief: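 MTT proliferation assay in HCT-8 colorectal cancer cells, run on a physical mixture with aspirin at a 1:1 mole ratio. IC50 is the concentration inhibiting 50% of cell proliferation, given as the mean ± SD of three independent experiments.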

CC(=O)Oc1ccccc1C(=O)Oc1ccc(C)cc1/C=C/C=O
IC50 (HCT-8 [1]): 8.5 µM

CC(=O)Oc1ccccc1C(=O)O [ASPIRIN]
IC50 (HCT-8 [1]): > 100 µM
IC50 (HCT-8 [2]): 15.6 µM

CC(=O)Oc1ccccc1C(=O)Oc1ccc(Cl)cc1/C=C/C=O
IC50 (HCT-8 [1]): 4.3 µM

CC(=O)Oc1ccc(F)cc1/C=C/C=O
IC50 (HCT-8 [1]): 10.5 µM

CC(=O)Oc1ccccc1C(=O)Oc1ccc(Br)cc1/C=C/C=O
IC50 (HCT-8 [1]): 5.6 µM

COc1cccc(/C=C/C=O)c1OC(=O)c1ccccc1OC(C)=O
IC50 (HCT-8 [1]): 17.6 µM

CC(=O)Oc1ccccc1C(=O)Oc1ccc(F)cc1/C=C/C=O
Activity (HCT-8 [3]): 35.89%
Activity (HCT-8 [4]): 36.15%
IC50 (CCD-841CoN): 30.7 µM
Activity (HCT-8 [5]): 17.03%
Activity (HCT-8 [6]): 15.56%
Ratio IC50 (HCT-8 [7]): 11
Activity (Mus musculus): Non-Toxic
Activity (HCT-8 [8]): 27.71%
Activity (HCT-8 [9]): 8.69%
selectivity ratio [10]: 11
Activity (HCT-8 [11]): 51.62%
Activity (HCT-8 [12]): 20.94%
IC50 (DLD-1): 4.3 µM
Activity (HCT-8 [13]): Dose-dependent effect
Activity (HCT-8 [14]): Dose-dependent effect
Activity (HCT-8 [15]): 48.66%
Activity (HCT-8 [16]): 47.83%
Activity (HCT-8 [17]): 7.4%
selectivity ratio [18]: 7
Activity (HCT-8 [19]): 5.58%
Activity (HCT-8 [20]): 38.71%
Activity (HCT-8 [21]): 25.07%
Activity (HCT-8 [22]): 43.17%
Activity (HCT-8 [23]): 18.67%
Activity (HCT-8 [24]): Dose-dependent effect
Activity (HCT-8 [25]): 12.23%
IC50 (HCT-8 [1]): 2.6 µM
Activity (HCT-8 [26]): Dose-dependent effect
Activity (HCT-8 [27]): 47%
Activity (HCT-8 [28]): 12.63%
Activity (HCT-8 [29]): 15.84%
Activity (HCT-8 [30]): 5.42%

COC(=O)c1ccccc1OC(C)=O
IC50 (HCT-8 [1]): > 100 µM

CC(=O)Oc1ccccc1C(=O)Oc1ccccc1/C=C/C=O
IC50 (HCT-8 [1]): 20.3 µM

COc1ccc(/C=C/C=O)c(OC(=O)c2ccccc2OC(C)=O)c1
IC50 (HCT-8 [1]): 15.8 µM

O=c1[nH]cc(F)c(=O)[nH]1 [FLUOROURACIL]
IC50 (CCD-841CoN): 35.7 µM
IC50 (DLD-1): 33 µM
IC50 (HCT-8 [1]): 28.9 µM

O=C/C=C/c1ccccc1 [CINNAMALDEHYDE]
IC50 (HCT-8 [31]): 15.6 µM
IC50 (HCT-8 [1]): 29.4 µM

COc1ccc(OC(=O)c2ccccc2OC(C)=O)c(/C=C/C=O)c1
IC50 (HCT-8 [1]): 9.3 µM
